Measurements reported in ChEMBL document CHEMBL1126152, “Fluoronaphthyridines as antibacterial agents. 4. Synthesis and structure-activity relationships of 5-substituted-6-fluoro-7-(cycloalkylamino)-1,4-dihydro-4-oxo-1,8- naphthyridine-3-carboxylic acids” (J Med Chem, 1992).
Converted amounts (≈) assume the structure as drawn.

How the values were obtained:
Staphylococcus aureus [1] = experiment: animal or person; assay type: functional; conditions: in Mus musculus, po, read-out: PD50
[2] = Lethal dose was determined in OF1-strain female Swiss mice after oral administration of the drug; conditions: mouse, in vivo
Streptococcus pneumoniae [3] = experiment: Antibacterial activity against Streptococcus pneumoniae; assay type: functional
[4] = (§1) Solubility was measured at PH - 7.2 buffer
Klebsiella pneumoniae = experiment: In vitro for antibacterial activity against Klebsiella pneumoniae; assay type: functional
In short: (§2)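 MIC by serial 2-fold broth dilution in nutrient broth with an inoculum of 10^6 CFU/mL. Compound range was 0.0005–250 μg/mL. Plates were incubated 18 h at 37 °C. MIC was taken as the lowest concentration preventing visible growth.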

Proteus mirabilis = experiment: In vitro for antibacterial activity against Proteus mirabilis; assay type: functional
In short: as §2

Enterococcus faecalis = experiment: In vitro for antibacterial activity against Enterococcus faecalis; assay type: functional
In short: as §2

Morganella morganii = experiment: In vitro for antibacterial activity against Morganella morganii; assay type: functional
In short: as §2

Staphylococcus aureus [5] = experiment: Antibacterial activity against Staphylococcus aureus; assay type: functional
Streptococcus pneumoniae [6] = experiment: animal or person; assay type: functional; conditions: in Mus musculus, po, read-out: PD50
[7] = Lethal dose was determined in OF1-strain female Swiss mice after intra venous administration of the drug; conditions: mouse, in vivo, iv
Escherichia coli [8] = experiment: Compound was tested for […] against Escherichia coli A 15119 after oral administration of drug in mice; assay type: functional; conditions: read-out: PD50
In short: (§3)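 Mouse protection test against systemic infection. Compound was dissolved in sterile water and given orally to female OF1-strain Swiss mice weighing 18–25 g, with five mice per group.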

Serratia marcescens = experiment: In vitro for antibacterial activity against Serratia marcescens; assay type: functional
In short: as §2

Escherichia coli [9] = experiment: In vitro for antibacterial activity against Escherichia coli; assay type: functional
In short: as §2

Pseudomonas aeruginosa [10] = experiment: animal or person; assay type: functional; conditions: in Mus musculus, po, read-out: PD50
Bacteroides fragilis = experiment: In vitro for antibacterial activity against […].; assay type: functional
In short: as §2

Enterobacter cloacae = experiment: In vitro for antibacterial activity against Enterobacter cloacae; assay type: functional
Mus musculus [11] = species on record: Mus musculus; conditions: in vivo
[12] = Partition coefficient (logD); conditions: octanol/water
Pseudomonas aeruginosa [13] = experiment: In vitro for antibacterial activity against Pseudomonas aeruginosa; assay type: functional
In short: as §2

Pseudomonas aeruginosa [14] = experiment: Compound was tested for […] against Pseudomonas aeruginosa A 9843 after oral administration of drug in mice,; assay type: functional; conditions: read-out: PD50
In short: as §3

[15] = as §1; assay type: physicochemical
In short: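 Excess solid was shaken overnight at 22 °C in pH 7.2 buffer for injection, then filtered. The diluted filtrate was assayed by HPLC with UV detection.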

Staphylococcus = experiment: Compound was tested for […] against Staphylococcus aureus A 15090 after oral administration of drug in mice; assay type: functional; conditions: read-out: PD50
In short: as §3

in vivo = conditions: mouse, plasma, T1/2
Mus musculus [16] = species on record: Mus musculus; conditions: in vivo; remark: listed apart in the source

Compound | ED50 (Staphylococcus aureus [1]) [mg/kg] | LD50 [2] [mg/kg] | MIC (Streptococcus pneumoniae [3]) [µg/mL] | solubility [4] [µg/mL] | MIC (Klebsiella pneumoniae) [µg/mL] | MIC (Proteus mirabilis) [µg/mL] | MIC (Enterococcus faecalis) [µg/mL] | MIC (Morganella morganii) [µg/mL] | MIC (Staphylococcus aureus [5]) [µg/mL] | ED50 (Streptococcus pneumoniae [6]) [mg/kg] | LD50 [7] [mg/kg] | ED50 (Escherichia coli [8]) [mg/kg] | MIC (Serratia marcescens) [µg/mL] | MIC (Escherichia coli [9]) [µg/mL] | ED50 (Pseudomonas aeruginosa [10]) [mg/kg] | MIC (Bacteroides fragilis) [µg/mL] | MIC (Enterobacter cloacae) [µg/mL] | logD [12] | MIC (Pseudomonas aeruginosa [13]) [µg/mL] | ED50 (Staphylococcus) [mg/kg] | also measured
CN[C@H]1CCN(c2nc3c(c(C)c2F)c(=O)c(C(=O)O)cn3-c2ccc(F)cc2F)C1 | 1.8 | 2500 | 0.06 (≈ 0.139 µM) | 10 (≈ 23.1 µM) | 0.016 (≈ 0.037 µM) | 0.13 (≈ 0.301 µM) | 0.25 (≈ 0.578 µM) | 0.06 (≈ 0.139 µM) | 0.008 (≈ 0.0185 µM) | 4.1 | 94 | 2.7 | 0.25 (≈ 0.578 µM) | 0.016 (≈ 0.037 µM) | 1.8 | 2 (≈ 4.63 µM) | 0.03 (≈ 0.0694 µM) | 1.38 | 1 (≈ 2.31 µM) | – | AUC (Mus musculus [11]): 32000 ng·h/mL
Cc1c(F)c(N2CC[C@H](N)C2)nc2c1c(=O)c(C(=O)O)cn2C1CC1 | 5.5 | 2500 | 0.13 (≈ 0.375 µM) | 70 (≈ 202 µM) | 0.004 (≈ 0.0115 µM) | 0.008 (≈ 0.0231 µM) | 0.13 (≈ 0.375 µM) | 0.016 (≈ 0.0462 µM) | 0.004 (≈ 0.0115 µM) | 19 | 56 | 1.8 | 0.004 (≈ 0.0115 µM) | 0.002 (≈ 0.00577 µM) | – | 0.25 (≈ 0.722 µM) | 0.002 (≈ 0.00577 µM) | 0.78 | 0.25 (≈ 0.722 µM) | – | ED50 (Pseudomonas aeruginosa [14]): 2.8 mg/kg
CCn1cc(C(=O)O)c(=O)c2c(C)c(F)c(N3CC[C@H](N)C3)nc21 | – | – | 0.5 (≈ 1.5 µM) | – | 0.016 (≈ 0.0479 µM) | 0.13 (≈ 0.389 µM) | 2 (≈ 5.98 µM) | 0.03 (≈ 0.0897 µM) | 0.016 (≈ 0.0479 µM) | – | – | – | 0.13 (≈ 0.389 µM) | 0.002 (≈ 0.00598 µM) | – | – | 0.008 (≈ 0.0239 µM) | – | 1 (≈ 2.99 µM) | – | solubility [15]: 30 µg/mL (≈ 89.7 µM)
O=C(O)c1cn(C2CC2)c2nc(N3CCNCC3)c(F)cc2c1=O | – | – | – | – | 0.06 (≈ 0.181 µM) | 0.25 (≈ 0.752 µM) | 8 (≈ 24.1 µM) | 0.06 (≈ 0.181 µM) | 0.25 (≈ 0.752 µM) | – | – | 0.4 | 0.25 (≈ 0.752 µM) | 0.03 (≈ 0.0903 µM) | 3.6 | – | 0.06 (≈ 0.181 µM) | – | 0.5 (≈ 1.5 µM) | 7 | –
O=C(O)c1cn(C2CC2)c2cc(N3CCNCC3)c(F)cc2c1=O [CIPROFLOXACIN] | – | – | 0.25 (≈ 0.754 µM) | – | 0.06 (≈ 0.181 µM) | – | 0.5 (≈ 1.51 µM) | – | 0.13 (≈ 0.392 µM) | > 50 | – | 1.2 | 0.03 (≈ 0.0905 µM) | – | 2.6 | 4 (≈ 12.1 µM) | – | – | – | 8 | –
NC1CCN(c2nc3c(cc2F)c(=O)c(C(=O)O)cn3-c2ccc(F)cc2F)C1 (stereo not drawn) [TOSUFLOXACIN] | – | 2500 | 0.06 (≈ 0.148 µM) | 20 (≈ 49.5 µM) | 0.016 (≈ 0.0396 µM) | 0.03 (≈ 0.0742 µM) | 0.25 (≈ 0.618 µM) | 0.06 (≈ 0.148 µM) | 0.016 (≈ 0.0396 µM) | 11.4 | 81 | 1.8 | 0.13 (≈ 0.322 µM) | 0.004 (≈ 0.00989 µM) | 2.9 | 1 (≈ 2.47 µM) | 0.03 (≈ 0.0742 µM) | 0.1 | 0.25 (≈ 0.618 µM) | 2.1 | half-life (in vivo): 2.4 h; T1/2 (Mus musculus [16]): 1.38 h
